From ChEMBL document CHEMBL3112403, “Design, synthesis and evaluation of second generation MurF inhibitors based on a cyanothiophene scaffold” (Eur J Med Chem, 2014)

Assays:
[1] = target: T1, UDP-N-acetylmuramoyl-tripeptide--D-alanyl-D-alanine ligase (Streptococcus pneumoniae) (UniProt Q9ZHC3); assay: Inhibition of Streptococcus pneumoniae MurF ligase using D-Ala-D-Ala as substrate assessed as residual activity at 250 uM after 15 mins by malachite green assay
T1 sequence (whole entry): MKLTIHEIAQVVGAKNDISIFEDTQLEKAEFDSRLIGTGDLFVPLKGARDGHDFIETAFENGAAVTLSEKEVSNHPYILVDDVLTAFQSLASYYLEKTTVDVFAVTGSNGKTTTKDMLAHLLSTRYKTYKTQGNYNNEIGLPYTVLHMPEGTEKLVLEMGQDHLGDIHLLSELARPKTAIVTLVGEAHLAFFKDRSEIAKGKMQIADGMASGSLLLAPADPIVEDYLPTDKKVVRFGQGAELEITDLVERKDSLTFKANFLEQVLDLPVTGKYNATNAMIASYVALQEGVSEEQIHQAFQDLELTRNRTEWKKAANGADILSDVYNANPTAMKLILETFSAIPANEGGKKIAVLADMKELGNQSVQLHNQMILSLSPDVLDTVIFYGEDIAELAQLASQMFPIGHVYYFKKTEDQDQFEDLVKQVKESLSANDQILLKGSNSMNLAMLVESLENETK
How it was run: (§1)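 Purified S. pneumoniae MurF in 50 mM Hepes pH 8.0 with 50 mM MgCl2, 0.005% Triton X-114, 100 µM D-Ala-D-Ala, 50 µM UMtri-L-Lys and 250 µM ATP, with 5% DMSO final. After 15 min at 37 °C, Biomol reagent was added and absorbance read at 650 nm, in duplicate. RA was taken against a 5% DMSO control. IC50 was the 50% RA point from seven concentrations.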

Escherichia coli [2] = assay: Inhibition of […] MurF ligase using D-Ala-D-Ala as substrate assessed as residual activity at 250 uM after 15 mins by malachite green assay
How it was run: (§2)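 After 15 min at 37 °C, Biomol reagent was added and phosphate read at 650 nm, in duplicate. RA was taken relative to a 5% DMSO control. IC50 was taken as the concentration giving 50% RA, from seven concentrations.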

Escherichia coli [3] = assay: Antibacterial activity against Escherichia coli AB734 assessed as growth inhibition by broth microdilution method; type: functional
How it was run: (§3)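 MICs by broth microdilution in Mueller-Hinton broth following CLSI guidelines.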

Staphylococcus aureus = assay: Antibacterial activity against Staphylococcus aureus SH1000 assessed as growth inhibition by broth microdilution method; type: functional; how it was run: as §3
Escherichia coli [4] = assay: Antibacterial activity against Escherichia coli 1411 assessed as growth inhibition by broth microdilution method; type: functional; how it was run: as §3
Escherichia coli [5] = assay: Antibacterial activity against Escherichia coli SM1411 harboring acrAB deletion mutant assessed as growth inhibition by broth microdilution method; type: functional
How it was run: (§4)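 MIC by broth microdilution in Mueller-Hinton broth following CLSI guidelines. ES100 is the tolC derivative of AB734, and SM1411 is the acrAB derivative of 1411; both are efflux-deficient E. coli strains. Growth inhibition was read as the minimum inhibitory concentration.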

[6] = target: T2, UDP-N-acetylmuramoyl-tripeptide--D-alanyl-D-alanine ligase (Streptococcus pneumoniae, UniProt Q9ZHC3); assay: Inhibition of Streptococcus pneumoniae MurF ligase using D-Ala-D-Ala as substrate after 15 mins by malachite green assay; how it was run: as §1
T2 sequence (Q9ZHC3 whole entry): T1 sequence (whole entry)

Escherichia coli [7] = assay: Antibacterial activity against Escherichia coli AB734 assessed as growth inhibition by broth microdilution method in presence of polymyxin B nonapeptide; type: functional
How it was run: (§5)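 Broth microdilution MIC in Mueller-Hinton broth per CLSI, run with 4 µg/mL polymyxin B nonapeptide to permeabilize the outer membrane.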

Escherichia coli [8] = assay: Antibacterial activity against Escherichia coli ES100 harboring tolC deletion mutant assessed as growth inhibition by broth microdilution method; type: functional; how it was run: as §4
Escherichia coli [9] = assay: Antibacterial activity against Escherichia coli 1411 assessed as growth inhibition by broth microdilution method in presence of polymyxin B nonapeptide; type: functional; how it was run: as §5
[10] = Inhibition of Escherichia coli MurF ligase using D-Ala-D-Ala as substrate after 15 mins by malachite green assay; how it was run: as §2

| Structure (SMILES) | Activity [1] [%] | Activity (Escherichia coli [2]) [%] | MIC (Escherichia coli [3]) [mg/L] | MIC (Staphylococcus aureus) [mg/L] | MIC (Escherichia coli [4]) [mg/L] | MIC (Escherichia coli [5]) [mg/L] | IC50 [6] [µM] | MIC (Escherichia coli [7]) [mg/L] | MIC (Escherichia coli [8]) [mg/L] | MIC (Escherichia coli [9]) [mg/L] | IC50 [10] [µM] |
| --- | --- | --- | --- | --- | --- | --- | --- | --- | --- | --- | --- |
| CC(=O)Oc1ccc(C2CCc3c(sc(NC(=O)c4cc(OCCNC(=O)C(F)(F)F)ccc4Cl)c3C#N)C2)cc1 (configuration not stated) | 98 | 101 |  |  |  |  |  |  |  |  |  |
| N#Cc1c(NC(=O)c2cc(OCCNC(=O)C(F)(F)F)ccc2Cl)sc2c1CCN(Cc1ccccc1)C2 |  | 46 | > 256 | > 256 | > 256 | > 256 | 172 | > 256 | > 256 | > 256 |  |
| N#Cc1c(NC(=O)c2cc(OCCN)ccc2Cl)sc2c1CCN(Cc1ccccc1)C2 |  |  | 64 | 64 | 64 | 32 | 51 | 32 | 16 | 32 | 84 |
| COC(=O)c1ccc(CN2CCc3c(sc(NC(=O)c4cc(OCCNC(=O)C(F)(F)F)ccc4Cl)c3C#N)C2)cc1 | 55 |  | > 256 | > 256 | > 256 | > 256 |  | > 256 | > 256 | > 256 | 255 |
| COC(=O)c1ccc(CN2CCc3c(sc(NC(=O)c4cc(OCCN)ccc4Cl)c3C#N)C2)cc1 |  |  | > 256 | 128 | > 256 | 64 | 109 | 64 | 32 | 64 | 88 |
| N#Cc1c(NC(=O)c2cc(OCCNC(=O)C(F)(F)F)ccc2Cl)sc2c1CCNC2.O=C(O)C(F)(F)F | 99 | 91 | > 256 | > 256 | > 256 | > 256 |  | > 256 | > 256 | > 256 |  |
